One data set relates to Proteus vulgaris. Description: Antibacterial activity against Proteus vulgaris at 100 ug/ml after 16 to 20 hrs by broth microdilution method. Format: functional, organism-based. In general terms: Broth dilution looks for growth in wells or tubes with falling amounts of substance.
Another data set deals with Bacillus subtilis. The data set can be described thus: Antibacterial activity against Bacillus subtilis at 100 ug/ml after 16 to 20 hrs by broth microdilution method. Format: functional, organism-based.
In data set [1] the test system is Enterococcus faecalis. The data set can be described thus: Antibacterial activity against Enterococcus faecalis after 16 to 20 hrs by broth microdilution method. Format: functional. The procedure, abridged:
(§1)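 Broth microdilution MIC. Exponentially growing bacteria diluted in sterile liquid medium to a final inoculum of 1 × 10⁴ CFU/mL, cultured with serial compound dilutions for 16-20 h. MIC taken as the lowest inhibitory concentration.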

The test system of the next data set is Salmonella typhimurium. The data set can be described thus: Antibacterial activity against Salmonella Typhimurium at 100 ug/ml after 16 to 20 hrs by broth microdilution method. The conditions noted are these: Salmonella enterica subsp. enterica serovar Typhimurium. Format: functional, organism-based.
The next data set deals with Escherichia coli. Description: Antibacterial activity against Escherichia coli at 100 ug/ml after 16 to 20 hrs by broth microdilution method. Format: functional, organism-based.
In data set [2] the test system is Streptococcus pyogenes. Description: Antibacterial activity against Streptococcus pyogenes after 16 to 20 hrs by broth microdilution method. Format: functional. The procedure, abridged:
as §1

In another data set the test system is Pseudomonas aeruginosa. Description: Antibacterial activity against Pseudomonas aeruginosa at 100 ug/ml after 16 to 20 hrs by broth microdilution method. Format: functional, organism-based.
In another data set the test system is Streptococcus pneumoniae. The data set can be described thus: Antibacterial activity against Streptococcus pneumoniae at 100 ug/ml after 16 to 20 hrs by broth microdilution method. Format: functional, organism-based.
Data set [3] has as its system Staphylococcus aureus. Description: Antibacterial activity against Staphylococcus aureus after 16 to 20 hrs by broth microdilution method. Format: functional. The method in brief: as §1
Data set [4] deals with Listeria monocytogenes. The data set can be described thus: Antibacterial activity against Listeria monocytogenes after 16 to 20 hrs by broth microdilution method. Format: functional. The procedure, abridged: as §1
For data set [5], the system named is Staphylococcus epidermidis. Description: Antibacterial activity against Staphylococcus epidermidis after 16 to 20 hrs by broth microdilution method. Format: functional. The procedure, abridged:
as §1

Data set [6] concerns Mycobacterium tuberculosis. Description: Antitubercular activity against Mycobacterium tuberculosis H37Ra at 2.5 to 5 ug/ml after 6 days by microplate alamar blue assay. Format: functional. The method in brief:
(§2)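 MABA run in 7H9GC medium, with drug diluted from DMSO stocks made at 100× the highest final concentration. Final levels were 100, 50, 10, 5, 2.5 and 1 μg/mL in triplicate, and the experiment was done three times. Inoculum was 2.5 × 10⁵ CFU/mL final. Alamar Blue plus Tween-80 was added once bacteria-only control wells turned pink, from day 6 on, and plates were read visually and by fluorescence after 24 h. Visual MIC is the lowest concentration preventing the blue-to-pink change. Mean percent inhibition was taken relative to bacteria-only and medium-only wells.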

Data set [7] is described as follows: Cytotoxicity against human HuH7 cells assessed as cell viability at 200 ug/ml after 2 days by XTT assay. The conditions noted are these: huh-7, 48 h. Format: cell-based. The procedure, abridged: (§3)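 Huh-7 cells seeded at 1 × 10⁵ cells/well and left to attach 6-8 h. Medium then replaced with compound at 200, 100, 50, 10 or 1 μg/mL, with a DMSO control, and incubated 2 days at 37 °C. Viability by XTT, absorbance read at 450-500 nm.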
(In general: Tetrazolium assays rely on reduction of a dye to a coloured formazan, in cell work by metabolically active cells.)

Data set [8] deals with Mycobacterium tuberculosis. Description: Antitubercular activity against Mycobacterium tuberculosis H37Ra infected in BALB/c mouse assessed as reduction of CFU counts in lungs at 50 mg/kg, ip administered 5 days after infection for 25 days measured after 3 days last dose. Format: functional, organism-based. Details: dose 50 mg/kg. The procedure, abridged:
(§4)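 Female BALB/c mice, 5–6 weeks old, were infected iv via the tail vein with about 2.5 × 10⁵ CFU of H37Ra in PBS, 5 per group. From day 5, drug was given ip at 50 mg/kg, 5 days/week, for 25 treatment days, in 10% DMSO–saline or poly(ethylene glycol) methyl ether. Controls received diluent only. Three days after the last dose, lung, liver and spleen homogenates were plated on 7H11 agar at 37 °C for up to 4 weeks. Colony counts were done blinded.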

In data set [9] the test system is Staphylococcus epidermidis. Description: Antibacterial activity against Staphylococcus epidermidis at 100 ug/ml after 16 to 20 hrs by broth microdilution method. Format: functional, organism-based.
Data set [10] deals with Streptococcus pyogenes. The data set can be described thus: Antibacterial activity against Streptococcus pyogenes at 100 ug/ml after 16 to 20 hrs by broth microdilution method. Format: functional, organism-based.
In data set [11] the test system is Mycobacterium tuberculosis. The data set can be described thus: Antitubercular activity against Mycobacterium tuberculosis H37Ra at 10 ug/ml after 6 days by microplate alamar blue assay. The conditions noted are these: 144 h. Format: functional. The method in brief:
as §2
In general terms: Resazurin is reduced to fluorescent resorufin, in cell work by metabolically active cells.

Data set [12] relates to Mycobacterium tuberculosis. Description: Antitubercular activity against Mycobacterium tuberculosis H37Ra at 100 ug/ml after 6 days by microplate alamar blue assay. Format: functional. The conditions noted are these: 144 h. The procedure, abridged:
as §2

Data set [13] relates to Mycobacterium tuberculosis. Description: Antitubercular activity against Mycobacterium tuberculosis H37Ra after 6 days by microplate alamar blue assay. Format: functional. The conditions noted are these: 144 h. The procedure, abridged:
as §2

The test system of data set [14] is Mycobacterium tuberculosis. Description: Antitubercular activity against Mycobacterium tuberculosis H37Ra infected in BALB/c mouse assessed as reduction of CFU counts in liver at 50 mg/kg, ip administered 5 days after infection for 25 days measured after 3 days last dose. Format: functional, organism-based. Set-up: dose 50 mg/kg. The procedure, abridged: as §4

Data set [15] has as its system Staphylococcus aureus. Description: Antibacterial activity against Staphylococcus aureus at 100 ug/ml after 16 to 20 hrs by broth microdilution method. Format: functional, organism-based.
Data set [16] can be described thus: Cytotoxicity against human HuH7 cells assessed as cell viability after 2 days by XTT assay. Format: cell-based, Huh-7. The conditions noted are these: huh-7, 48 h. The method in brief:
as §3

The subject of data set [17] is Mycobacterium tuberculosis. The data set can be described thus: Antitubercular activity against Mycobacterium tuberculosis H37Ra at 50 ug/ml after 6 days by microplate alamar blue assay. The conditions noted are these: 144 h. Format: functional. The procedure, abridged: as §2
Data set [18] relates to Mycobacterium tuberculosis. The data set can be described thus: Antitubercular activity against Mycobacterium tuberculosis H37Ra infected in BALB/c mouse assessed as reduction of CFU counts in spleen at 50 mg/kg, ip administered 5 days after infection for 25 days measured after 3 days last dose. Format: functional, organism-based. Set-up: dose 50 mg/kg. The procedure, abridged:
as §4

For another data set, the system named is Mus musculus. Description: Toxicity in Mycobacterium tuberculosis H37Ra infected in BALB/c mouse assessed as adverse effect at 50 mg/kg, ip administered 5 days after infection for 25 days. Set-up: dose 50 mg/kg, route intraperitoneal. Format: organism-based. The conditions noted are these: in vivo. The method in brief:
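BALB/c mice infected with H37Ra were given 50 mg/kg ip in 10% DMSO–saline from day 5 post-infection, 5 days/week, over 25 treatment days. They were monitored for weight loss and behavioural changes and examined by gross necropsy after euthanasia.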

In data set [19] the test system is Listeria monocytogenes. The data set can be described thus: Antibacterial activity against Listeria monocytogenes at 100 ug/ml after 16 to 20 hrs by broth microdilution method. Format: functional, organism-based.
Data set [20] relates to Enterococcus faecalis. Description: Antibacterial activity against Enterococcus faecalis at 100 ug/ml after 16 to 20 hrs by broth microdilution method. Format: functional, organism-based.
A short description of data set [21]: Cytotoxicity against human HuH7 cells assessed as cell viability at > 200 ug/ml after 2 days by [3H]thymidine incorporation assay. Format: cell-based. The conditions noted are these: huh-7, 48 h.

≈ marks a conversion by molar mass, not a printed value. Calls of active or inactive are those of the source. No cut-off for these calls is given here.

The values below come from ChEMBL document CHEMBL1212938, “Inhibition of mycobacterial replication by pyrimidines possessing various C-5 functionalities and related 2'-deoxynucleoside analogues using in vitro and in vivo models” (J Med Chem, 2010).

Broadly, the MIC90 is an inhibitory concentration at the 90% level, which refers to growth in some studies and to a panel of isolates in others. As for `CCCCCC#Cc1c[nH]c(=O)[nH]c1=O`, the result in the data set on Proteus vulgaris, in the data set with Bacillus subtilis, in the data set on Salmonella typhimurium, in the data set with Escherichia coli, in the data set on Pseudomonas aeruginosa and in the data set on Streptococcus pneumoniae was inactive. Besides, the MIC90 with Enterococcus faecalis [1] stood at 50 µg/mL (≈ 242 µM); against Streptococcus pyogenes [2] it was 50 µg/mL (≈ 242 µM); with Staphylococcus aureus [3], 50 µg/mL (≈ 242 µM); against Listeria monocytogenes [4], 50 µg/mL (≈ 242 µM); in data set [5], 10 µg/mL (≈ 48.5 µM).
The inhibition is how much of the control response was suppressed. Broadly, the MIC50 is the lowest concentration that inhibits either 50% of growth or 50% of the strains tested, depending on the study. Higher therefore signals lower susceptibility. `Nc1nc(=O)n([C@H]2C[C@H](O)[C@@H](CO)O2)cc1C#Cc1ccccn1`: the “inhibition (INH)” value in data set [6] is 50%. For the same compound, the result (in the data set on Proteus vulgaris; in the data set on Bacillus subtilis; in [9]; in the data set on Salmonella typhimurium; in the data set with Escherichia coli; in the data set with Streptococcus pyogenes [10]) was inactive. Further, the outcome in the data set with Pseudomonas aeruginosa, with Staphylococcus aureus [15], with Listeria monocytogenes [19], in the data set with Streptococcus pneumoniae and with Enterococcus faecalis [20] was inactive. The Activity entry (in [7]; in [16]; in the data set with Mus musculus; in data set [21]) was “Non-toxic” in each case. Further, the outcome in [8], in data set [14] and in [18] was Active. Also, the inhibition at 10 µg/mL in [11] was 70%. In [12], this compound came in with an inhibition at 100 µg/mL of 90%. The MIC50 in data set [13] is 2.5 µg/mL (≈ 7.61 µM). In addition, in data set [17], the inhibition at 50 µg/mL was found to be 90%.
